Measurements gathered from unrelated publications.
Compare with care: the assays were run in different laboratories.
Target: Mitogen-activated protein kinase 12 (MAPK12, Homo sapiens, UniProt P53778)
Residues used in one study (P53778 1-367): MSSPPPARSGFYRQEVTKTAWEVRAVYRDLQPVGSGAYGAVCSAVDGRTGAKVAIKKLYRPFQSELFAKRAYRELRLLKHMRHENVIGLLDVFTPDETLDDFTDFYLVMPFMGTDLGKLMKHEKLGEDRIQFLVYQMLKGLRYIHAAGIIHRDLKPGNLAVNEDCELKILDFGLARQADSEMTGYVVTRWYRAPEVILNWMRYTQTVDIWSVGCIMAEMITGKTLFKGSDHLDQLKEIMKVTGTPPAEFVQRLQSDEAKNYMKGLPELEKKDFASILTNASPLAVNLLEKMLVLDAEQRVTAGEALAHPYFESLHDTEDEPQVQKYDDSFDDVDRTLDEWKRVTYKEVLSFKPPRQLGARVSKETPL

Structure (SMILES) | observed | action | technique | tested at | measurement | value
Cc1cnc(NC2CCOCC2)nc1-n1cnc(C(=O)NC(CN)c2cc(F)cc(Cl)c2)c1 (stereo not shown) | enzyme activity | inhibitor | radiometric | 1 µM | remaining activity | 48%
Cn1nc(C(F)(F)F)cc1-c1cnc(N2CCc3cc(S(=O)(=O)Nc4c(F)cc(Cl)cc4F)cc(N4CCCC4=O)c32)nc1 | cell-free assay | – | competition with immobilised ligand | 1 µM | remaining binding | 83%
Nc1nc(NC2CCCCC2)sc1C(=O)c1ccccc1 | enzyme activity | inhibitor | – | 10 µM | remaining activity | 71%
CN1CCN(c2cnc3c(C4CCN(C(=O)c5ccc(OC(F)(F)F)cc5N)CC4)ncnc3c2)CC1 | cell-free assay | – | competition with immobilised ligand | 1 µM | remaining binding | 83%
O=C(Nc1cnn(-c2csc(C(=O)NC3COC3)c2)c1)Nc1ccccc1Cl | enzyme activity | inhibitor | – | 5 µM | remaining activity | 99.4%
Nc1ncnc2occ(-c3ccc(NC(=O)Nc4cc(C(F)(F)F)ccc4F)cc3)c12 | cell-free assay | inhibitor | – | 20 µM | remaining signal | 0.5%
CN1CC(Oc2cnc(C#N)cc2-c2ccn3nc(NC(=O)C4CC4)cc3c2)C1 | enzyme activity | inhibitor | – | 1 µM | inhibition | -1%
CCOC(=O)c1cc2cc(-c3cc(C(=O)NCc4ccc(C(=O)O)cc4)nn3C)ccc2[nH]1 | cell-free assay | – | competition with immobilised ligand | 0.1 µM | remaining binding | 77%
COc1cc2ncnc(Nc3ccc(Oc4ccccc4)cc3C)c2cc1OC | enzyme activity | inhibitor | – | 1 µM | inhibition | 4%
CCN(CC)CCNC(=O)c1c(C)[nH]c(/C=C2\C(=O)Nc3ccc(F)cc32)c1C | enzyme activity | inhibitor | – | 0.3 µM | inhibition | -10%
CC(C)(C)c1nc2c(s1)c1nc(N)ncc1c1ccc(NS(=O)(=O)c3c(F)cccc3F)c(F)c12 | enzyme activity | inhibitor | radiometric | 1 µM | remaining activity | 100%
Nc1nc(Nc2ccccc2)sc1C(=O)c1c(F)cccc1F | enzyme activity | inhibitor | – | 10 µM | remaining activity | 77%
CCS(=O)(=O)c1cc2cc(C[C@](O)(CC(C)(C)c3ccc(F)cc3C(N)=O)C(F)(F)F)[nH]c2cn1 | cell-free assay | – | competition with immobilised ligand | 1 µM | remaining binding | 100%
COc1cc(/C=C/C(=O)CC(=O)/C=C/c2ccc(O)c(OC)c2)ccc1O | enzyme activity | inhibitor | – | 1 µM | activity vs control | 101%
Cc1ccc(NC(=O)c2ccc(C)c(C(F)(F)F)c2)cc1C#Cc1nn(C2CCC(O)CC2)c2ncnc(N)c12 (stereo not shown) | cell-free assay | – | – | 10 µM | remaining signal | 68%
COc1cc(Nc2cnc(C#N)c(O[C@H](C)CN(C)C)n2)ncc1-c1cnn(C)c1 | enzyme activity | inhibitor | radiometric | 1 µM | remaining activity | 89%
FC(F)c1nc2ccccc2n1-c1nc(N2CCOCC2)nc(N2CCOCC2)n1 | enzyme activity | inhibitor | – | 10 µM | remaining activity | 92%
NS(=O)(=O)c1cc(NC(=O)Cc2ccccc2)ccc1Oc1cccc(Cl)c1 | cell-free assay | – | competition with immobilised ligand | 1 µM | remaining binding | 100%
Cc1ccc(Nc2nccc(N(C)c3ccc4c(C)n(C)nc4c3)n2)cc1S(N)(=O)=O | enzyme activity | inhibitor | – | 10 µM | inhibition | -5%
N#CC1(c2ccccn2)CCN(Cc2cc(C(=O)N3CCCC3)c(=O)n3ccccc23)CC1 | cell-free assay | – | competition with immobilised ligand | 1 µM | remaining binding | 100%
CCCS(=O)(=O)Nc1ccc(F)c(C(=O)c2c[nH]c3ncc(-c4ccc(Cl)cc4)cc23)c1F | enzyme activity | inhibitor | – | 1 µM | inhibition | < 10%
CNC(=O)Nc1ccc2c(c1)CC[C@@]21OC(=O)N(CC(=O)N(Cc2ccc(F)cc2)[C@@H](C)C(F)(F)F)C1=O | cell-free assay | – | competition with immobilised ligand | 1 µM | remaining binding | 63%
Oc1ccc(-c2nc(-c3ccncc3)c(-c3ccc(F)cc3)[nH]2)cc1 | cell-free assay | – | – | 0.5 µM | remaining signal | 102%
Cc1cc(NC(=O)c2cccc3cc(-c4cccc5[nH]nc(N)c45)ccc23)ccc1F | enzyme activity | inhibitor | – | 0.1 µM | activity vs control | 83%
O=C1Nc2ccc(Cl)cc2C1=Cc1cc(Cl)c(O)c(Cl)c1 | cell-free assay | – | – | 0.5 µM | remaining signal | 90.5%
Cc1sc(C(=O)NC2COC2)cc1-n1cc(NC(=O)Nc2c(F)cccc2Cl)cn1 | enzyme activity | inhibitor | – | 10 µM | remaining activity | 90.5%
O=C(NC[C@@H]1[C@H]2CN(C(=O)OCc3cc(C(F)(F)F)cc(C(F)(F)F)c3)C[C@@H]12)c1ccc2[nH]nnc2c1 | cell-free assay | – | competition with immobilised ligand | 1 µM | remaining binding | 100%
O=C1NC(=O)c2cc(Nc3ccc(F)cc3)c(Nc3ccc(F)cc3)cc21 | cell-free assay | – | – | 0.5 µM | remaining signal | 93.6%
